Assay results as given in the RNAGym collection of RNA variant scans (doi:10.1002/anie.201605470).

B1: Osa-1-4 twister ribozyme (parent)
chain: CCGCCUAACACUGCCAAUGCCGGUCCCAAGCCCGGAUAAAAGUGGAGGGGGCGG

Variants of: B1
Assay: self-cleavage, relative activity (ratio to wild type); higher = more cleavage; co-transcriptional
Method in brief: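 Relative activity is the fraction cleaved divided by that of the wild-type ribozyme. The library came from a DNA template for a 54-nucleotide Oryza sativa twister ribozyme, doped at the 48 positions downstream of the cleavage site with 97 % wild-type base and 1 % of each other base. After 2 h of in vitro transcription at 37 °C with co-transcriptional self-cleavage, the RNA was reverse-transcribed with a template-switching oligonucleotide, amplified by PCR and deep-sequenced, and reads with or without upstream sequence gave the cleavage status.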

Row | Variant | self-cleavage
1 | A10C A41C | 0.05
2 | A10C A41G | 0.11
3 | A10C A41U | 0.06
4 | C9U G53U | 0.17
5 | C9U G53A | 0.63
6 | C9U G53C | 0.05
7 | A10C G34A | 0.04
8 | A10C G34U | 0.05
9 | A10C G34C | 0.03
10 | A10C C9U | 0.06
11 | A10C C9G | 0.07
12 | A10C C9A | 0.43
13 | A10C C52G | 0.11
14 | A10C C52A | 0.06
15 | A10C C52U | 0.11
16 | A10C G50U | 0.04
17 | A10C G50A | 0.11
18 | A10C G50C | 0.04
19 | A10C G13C | 0.02
20 | A10C G13U | 0.03
21 | A10C G13A | 0.02
22 | A10C G49U | 0.02
23 | A10C G49C | 0.02
24 | A10C G49A | 0.02

Row | Variant | self-cleavage
25 | A10C G19A | 0.04
26 | A10C G19C | 0.02
27 | A10C G19U | 0.03
28 | A10C A40G | 0.04
29 | A10C A40C | 0.03
30 | A10C A40U | 0.03
31 | A10C U12G | 0.04
32 | A10C U12A | 0.03
33 | A10C U12C | 0.06
34 | A10C G35U | 0.04
35 | A10C G35A | 0.07
36 | A10C G35C | 0.03
37 | A10C G47A | 0.02
38 | A10C G47U | 0.03
39 | A10C G47C | 0.02
40 | A10C | 0.12
41 | A10C G42C | 0.02
42 | A10C G42A | 0.03
43 | A10C G42U | 0.01
44 | C9U U37A | 0.4
45 | C9U U37G | 0.85
46 | C9U U37C | 0.82
47 | C9U G51A | 0.28
48 | C9U G51C | 0.04

Row | Variant | self-cleavage
49 | C9U G51U | 0.11
50 | C9U U43C | 0.16
51 | C9U U43A | 0.68
52 | C9U U43G | 0.4
53 | A10C C21A | 0.04
54 | A10C C21G | 0.01
55 | A10C C21U | 0.06
56 | A10C G48A | 0.02
57 | A10C G48C | 0.02
58 | A10C G48U | 0.02
59 | A10C G54A | 0.17
60 | A10C G54U | 0.3
61 | A10C G54C | 0.14
62 | C9U U12A | 0.24
63 | C9U U12G | 0.06
64 | C9U U12C | 0.05
65 | A10C G53U | 0.06
66 | A10C G53C | 0.02
67 | A10C G53A | 0.11
68 | C9U G50U | 0.86
69 | C9U G50C | 0.73
70 | A10C A16C | 0.09
71 | A10C A16G | 0.14
72 | A10C A16U | 0.08

Row | Variant | self-cleavage
73 | A10C A46C | 0.02
74 | A10C A46U | 0.02
75 | A10C A46G | 0.03
76 | A10C U18C | 0.07
77 | A10C U18A | 0.08
78 | A10C U18G | 0.24
79 | A10C C25U | 0.04
80 | A10C C25A | 0.03
81 | A10C C25G | 0.01
82 | A10C G22A | 0.05
83 | A10C G22C | 0.02
84 | A10C G22U | 0.03
85 | A10C G45U | 0.02
86 | A10C G45A | 0.02
87 | A10C G45C | 0.02
88 | A10C C14A | 0.02
89 | A10C C14U | 0.03
90 | A10C C14G | 0.04
91 | C9U U18C | 0.53
92 | C9U U18A | 0.6
93 | C9U U18G | 0.57
94 | A10C A39C | 0.05
95 | A10C A39G | 0.06
96 | A10C A39U | 0.05

Row | Variant | self-cleavage
97 | A10C C15U | 0.04
98 | A10C C15A | 0.08
99 | A10C C15G | 0.04
100 | A10C U24A | 0.02
101 | A10C U24G | 0.02
102 | A10C U24C | 0.04
103 | A10C A28U | 0.05
104 | A10C A28C | 0.08
105 | A10C A28G | 0.03
106 | A10C C32G | 0.02
107 | A10C C32A | 0.02
108 | A10C C32U | 0.02
109 | A10C A8C | 0.15
110 | A10C A8U | 0.04
111 | A10C A8G | 0.06
112 | A10C C20G | 0.03
113 | A10C C20U | 0.08
114 | A10C C20A | 0.08
115 | A10C U37G | 0.11
116 | A10C U37A | 0.11
117 | A10C U37C | 0.09
118 | A10C U43C | 0.05
119 | A10C U43A | 0.39
120 | A10C C11U | 0.51

Row | Variant | self-cleavage
121 | A10C C11G | 0.04
122 | A10C C11A | 0.1
123 | C9U U24A | 0.06
124 | C9U U24C | 0.06
125 | C9U U24G | 0.01
126 | A10C G23U | 0.02
127 | A10C G23A | 0.03
128 | A10C G23C | 0.01
129 | A10C A38G | 0.08
130 | A10C A38C | 0.07
131 | A10C A38U | 0.08
132 | A10C C27A | 0.06
133 | A10C C27G | 0.02
134 | A10C C27U | 0.02
135 | A10C C33A | 0.03
136 | A10C C33U | 0.04
137 | A10C C33G | 0.02
138 | A10C G30C | 0.01
139 | A10C G30A | 0.01
140 | A10C G30U | 0.01
141 | A10C A17U | 0.08
142 | A10C A17G | 0.1
143 | A10C A17C | 0.03
144 | A10C G44C | 0.16

Row | Variant | self-cleavage
145 | A10C G44U | 0.22
146 | A10C G44A | 0.06
147 | A10C A7C | 0.04
148 | A10C A7G | 0.06
149 | A10C A7U | 0.06
150 | A10C G51U | 0.04
151 | A10C G51C | 0.02
152 | A10C G51A | 0.06
153 | A10C A36C | 0.03
154 | A10C A36U | 0.09
155 | A10C A36G | 0.11
156 | A10C A29G | 0.03
157 | A10C A29U | 0.02
158 | A10C A29C | 0.02
159 | A10C C31G | 0.03
160 | A10C C31U | 0.03
161 | A10C C31A | 0.02
162 | A10C C26A | 0.03
163 | A10C C26G | 0.03
164 | A10C C26U | 0.03
165 | C9U G54A | 0.69
166 | C9U G54C | 0.71
167 | C9U G54U | 0.72
